The experiment concerns the target T1, Aldehyde dehydrogenase 1A1 (Rattus norvegicus) (UniProt P51647).
T1 sequence (whole entry): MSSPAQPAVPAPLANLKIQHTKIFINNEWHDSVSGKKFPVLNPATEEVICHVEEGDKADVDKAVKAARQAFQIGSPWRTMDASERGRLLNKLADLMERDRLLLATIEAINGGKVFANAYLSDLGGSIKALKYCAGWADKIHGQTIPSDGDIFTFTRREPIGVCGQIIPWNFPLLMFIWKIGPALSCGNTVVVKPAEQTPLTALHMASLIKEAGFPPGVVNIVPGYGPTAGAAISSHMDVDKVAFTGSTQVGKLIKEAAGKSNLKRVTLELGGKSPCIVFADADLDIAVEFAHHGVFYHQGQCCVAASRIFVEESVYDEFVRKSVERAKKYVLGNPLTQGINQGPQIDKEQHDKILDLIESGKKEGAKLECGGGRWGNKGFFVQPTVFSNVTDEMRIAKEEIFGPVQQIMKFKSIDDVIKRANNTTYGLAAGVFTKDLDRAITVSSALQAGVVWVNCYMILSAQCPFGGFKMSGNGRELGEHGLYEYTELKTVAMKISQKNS
The experiment can be described thus: Evaluated in vivo for inhibition of liver mitochondrial aldehyde dehydrogenase activity 2 hour after administering into rats, at a dose of 1.25 mmol/kg. In kind it is organism-based. Particulars: scale: nmol of acetaldehyde(AcH) oxide per minute per mg of protein. Summed up: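 Rats given 1.25 mmol/kg ip; controls given saline. Killed 2 h later. Intact liver mitochondria prepared at 0 °C and kept cold until assay. After 5-min preincubation at 38 °C, 200 nmol AcH added. Quenched after 5 min with HClO₄. Activity given as nmol AcH oxidized/min/mg protein (Lowry), mean ± SEM.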

Molecule `c1ccc(CNC2CC2)cc1` showed an Activity of 2.68.
Regarding `CN(Cc1ccccc1)C1CC1`, the Activity worked out at 3.48.
